Measured values: BindingDB's records for PubMed 36228194 (University of Bayreuth, 2022)

Biological target: T1, NAD-dependent protein deacetylase sirtuin-3, mitochondrial (Homo sapiens, UniProt Q9NTG7)
T1 sequence (Q9NTG7 whole entry): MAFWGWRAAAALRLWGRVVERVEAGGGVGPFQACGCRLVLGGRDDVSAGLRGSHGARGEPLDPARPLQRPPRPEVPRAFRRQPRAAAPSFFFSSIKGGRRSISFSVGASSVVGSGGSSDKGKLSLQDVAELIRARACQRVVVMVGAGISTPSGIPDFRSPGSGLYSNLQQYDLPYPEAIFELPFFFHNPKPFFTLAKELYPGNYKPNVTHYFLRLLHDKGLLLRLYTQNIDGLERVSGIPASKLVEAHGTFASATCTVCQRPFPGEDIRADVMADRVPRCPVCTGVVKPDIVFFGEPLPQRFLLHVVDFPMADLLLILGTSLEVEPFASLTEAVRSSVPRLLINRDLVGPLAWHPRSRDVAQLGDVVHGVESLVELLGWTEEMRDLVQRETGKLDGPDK
Assay: Activation of N-terminal his-tagged human SIRT3 (114 to 380 residues) expressed in Escherichia coli in presence of NAD+ by Mass spectrometry assay
How it was run: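 Mass-spectrometric deacetylation assay using coupled-assay components (1.5 µM Sirt3, 50 µM peptide, 100 µM NAD+, compound 100 µM) in 50 mM Na-phosphate pH 7.8 plus 0.05 µg/µL PNCA to remove nicotinamide; product and substrate peptides quantified.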

CCOC(=O)C1=CN(C(=O)c2cc(OC)c(OC)c(OC)c2)C=C(C(=O)OCC)C1c1ccccc1
EC50: 100 µM
